Results as given in article PMC12949657 (Journal of medicinal chemistry, 2024).
Converted amounts (≈) assume the structure as drawn. Blank lines part the entries; values can stand above or below the compound they belong to.

Legend:
[1] = Mouse snapshot 5 h PK study; type: in vivo; settings: female, CD-1, mouse, plasma, po, 25 mg/kg
In short: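 Two female CD-1 mice received a single oral 25 mg/kg dose in 5% DMA/60% PEG300/35% D5W. Blood was collected into K2EDTA pre-dose and at 0.5, 1, 3 and 5 h, kept on ice, and spun to plasma stored at −80 °C. Quantitation was by LC-MS/MS against plasma standard curves (1/x² weighting) after acetonitrile/methanol precipitation with verapamil internal standard. AUC was calculated by trapezoidal integration.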

E. faecium = settings: cited from earlier work
[2] = system: Enterococcus faecium NCTC 7171 (ATCC 19434); assay: Antibacterial growth inhibition; type: cell-based; settings: ATCC19434|NCTC7171, read-out: E. faecium MIC
[3] = Human plasma protein binding; type: in vitro ADME
E. faecium NCTC 7171 [4] = assay: Griess assay for intrabacterial NO release; type: cell-based, Enterococcus faecium; settings: 100 μM, 24 h and 48 h
In short: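 E. faecium NCTC 7171 was started from a single colony in Mueller-Hinton medium and grown to OD600 0.4. The culture was split into untreated, test compound (100 μM) and DEA-NONOate (100 μM) batches. At 24 h and 48 h, samples were centrifuged and supernatants mixed with fresh Griess reagent for 30 min at rt. A548 was read, and nitrite was estimated against sodium nitrite standards (50–0.78 μM, 2-fold, in Mueller-Hinton).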

CYP3A4 = CYP3A4 (Homo sapiens, UniProt P08684); assay: Human cytochrome P450 inhibition assay, 3A4; type: in vitro ADME; settings: human liver microsomes, 0 – 50 μM
CYP2D6 = CYP2D6 (Homo sapiens, UniProt P10635); assay: Human cytochrome P450 inhibition assay, 2D6; type: in vitro ADME; settings: human liver microsomes, 0 – 50 μM
CYP2C19 = CYP2C19 (Homo sapiens, UniProt P33261); assay: Human cytochrome P450 inhibition assay, 2C19; type: in vitro ADME; settings: human liver microsomes, 0 – 50 μM
E. faecium EN 2966 = assay: MIC assay, vancomycin-resistant E. faecium EN 2966; type: cell-based, Enterococcus faecium
[5] = Mouse plasma protein binding; type: in vitro ADME
Pseudomonas aeruginosa = assay: MIC assay, P. aeruginosa; type: cell-based
CYP2C9 = CYP2C9 (Homo sapiens, UniProt P11712); assay: Human cytochrome P450 inhibition assay, 2C9; type: in vitro ADME; settings: human liver microsomes, 0 – 50 μM
CYP1A2 = target: T1, CYP1A2 (Homo sapiens, UniProt P05177); assay: Human cytochrome P450 inhibition assay, 1A2; type: in vitro ADME; settings: human liver microsomes, 0 – 50 μM
T1 sequence (P05177 1-516): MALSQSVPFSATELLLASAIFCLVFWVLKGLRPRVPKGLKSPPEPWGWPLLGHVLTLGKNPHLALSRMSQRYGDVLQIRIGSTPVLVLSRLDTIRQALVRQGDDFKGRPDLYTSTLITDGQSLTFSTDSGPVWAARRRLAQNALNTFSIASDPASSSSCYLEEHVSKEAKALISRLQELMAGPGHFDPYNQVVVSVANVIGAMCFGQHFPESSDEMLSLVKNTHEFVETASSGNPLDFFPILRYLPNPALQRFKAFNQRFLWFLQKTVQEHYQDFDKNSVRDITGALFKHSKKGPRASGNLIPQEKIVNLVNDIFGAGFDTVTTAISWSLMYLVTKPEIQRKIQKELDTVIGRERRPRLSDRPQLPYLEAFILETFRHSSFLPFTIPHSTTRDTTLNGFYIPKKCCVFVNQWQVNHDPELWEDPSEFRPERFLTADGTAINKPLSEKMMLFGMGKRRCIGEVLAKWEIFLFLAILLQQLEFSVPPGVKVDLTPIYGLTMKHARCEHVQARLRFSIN

[6] = Mouse dose tolerability/proportionality study; type: in vivo
Klebsiella pneumoniae = assay: MIC assay, K. pneumoniae; type: cell-based
E. faecium NCTC 7171 [7] = assay: Minimum bactericidal concentration; type: cell-based; settings: Enterococcus faecium, NCTC7171, read-out: minimal bactericidal concentration (MBC)
In short: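 MBC was taken from the broth microdilution MIC plate. Mid-log E. faecium (OD600 0.2–0.3) was diluted 1:1000 into cation-adjusted Mueller-Hinton II broth with 1% IsoVitaleX, with test compound typically at 200–0.1 μg/mL, and incubated overnight at 37 °C. Wells were mixed, serially diluted 10-fold in DPBS and plated on Mueller-Hinton plus 1% IsoVitaleX agar. Colonies were counted after 2 d at 37 °C.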

Acinetobacter baumannii = assay: MIC assay, A. baumannii; type: cell-based
Staphylococcus aureus = assay: MIC assay, S. aureus; type: cell-based

CYP3A4, sequence (P08684 whole entry): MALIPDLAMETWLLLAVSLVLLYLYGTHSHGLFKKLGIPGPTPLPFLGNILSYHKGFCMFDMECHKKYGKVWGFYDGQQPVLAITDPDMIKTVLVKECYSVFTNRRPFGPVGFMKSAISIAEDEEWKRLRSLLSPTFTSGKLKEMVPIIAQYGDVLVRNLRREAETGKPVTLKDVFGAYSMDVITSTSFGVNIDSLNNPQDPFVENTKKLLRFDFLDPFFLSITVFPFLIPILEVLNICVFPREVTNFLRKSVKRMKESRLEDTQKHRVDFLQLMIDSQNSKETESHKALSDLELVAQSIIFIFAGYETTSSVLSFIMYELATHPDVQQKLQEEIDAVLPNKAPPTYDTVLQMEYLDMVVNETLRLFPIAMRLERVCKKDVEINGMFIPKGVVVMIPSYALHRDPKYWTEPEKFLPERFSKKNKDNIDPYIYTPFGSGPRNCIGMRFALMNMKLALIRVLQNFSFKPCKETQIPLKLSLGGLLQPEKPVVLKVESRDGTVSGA
CYP2C19, sequence (P33261 whole entry): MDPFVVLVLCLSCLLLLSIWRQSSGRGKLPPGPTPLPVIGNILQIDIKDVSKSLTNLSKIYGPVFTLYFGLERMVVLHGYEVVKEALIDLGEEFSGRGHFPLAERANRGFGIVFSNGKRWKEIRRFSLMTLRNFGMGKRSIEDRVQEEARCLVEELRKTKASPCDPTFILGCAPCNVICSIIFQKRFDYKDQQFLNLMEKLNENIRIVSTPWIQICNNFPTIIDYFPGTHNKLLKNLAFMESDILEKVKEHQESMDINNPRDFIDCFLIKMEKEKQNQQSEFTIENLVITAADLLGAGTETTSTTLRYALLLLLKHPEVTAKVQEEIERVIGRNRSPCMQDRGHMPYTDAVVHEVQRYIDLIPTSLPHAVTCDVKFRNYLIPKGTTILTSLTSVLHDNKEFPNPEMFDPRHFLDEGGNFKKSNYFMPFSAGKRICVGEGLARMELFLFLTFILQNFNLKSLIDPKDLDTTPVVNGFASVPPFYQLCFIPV
CYP2C9, sequence (P11712 whole entry): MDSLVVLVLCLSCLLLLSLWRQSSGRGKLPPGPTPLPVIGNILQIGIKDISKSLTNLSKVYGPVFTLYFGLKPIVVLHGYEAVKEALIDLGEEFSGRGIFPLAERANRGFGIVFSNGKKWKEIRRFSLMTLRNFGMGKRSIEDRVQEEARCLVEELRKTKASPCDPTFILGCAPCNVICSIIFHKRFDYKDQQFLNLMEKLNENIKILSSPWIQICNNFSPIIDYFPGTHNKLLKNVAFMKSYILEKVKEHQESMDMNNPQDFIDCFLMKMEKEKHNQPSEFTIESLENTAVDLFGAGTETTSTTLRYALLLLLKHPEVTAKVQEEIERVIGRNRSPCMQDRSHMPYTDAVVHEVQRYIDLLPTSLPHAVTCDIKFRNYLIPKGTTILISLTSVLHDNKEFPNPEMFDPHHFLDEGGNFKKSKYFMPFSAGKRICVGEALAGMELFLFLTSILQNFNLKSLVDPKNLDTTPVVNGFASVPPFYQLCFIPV
CYP2D6, sequence (P10635 whole entry): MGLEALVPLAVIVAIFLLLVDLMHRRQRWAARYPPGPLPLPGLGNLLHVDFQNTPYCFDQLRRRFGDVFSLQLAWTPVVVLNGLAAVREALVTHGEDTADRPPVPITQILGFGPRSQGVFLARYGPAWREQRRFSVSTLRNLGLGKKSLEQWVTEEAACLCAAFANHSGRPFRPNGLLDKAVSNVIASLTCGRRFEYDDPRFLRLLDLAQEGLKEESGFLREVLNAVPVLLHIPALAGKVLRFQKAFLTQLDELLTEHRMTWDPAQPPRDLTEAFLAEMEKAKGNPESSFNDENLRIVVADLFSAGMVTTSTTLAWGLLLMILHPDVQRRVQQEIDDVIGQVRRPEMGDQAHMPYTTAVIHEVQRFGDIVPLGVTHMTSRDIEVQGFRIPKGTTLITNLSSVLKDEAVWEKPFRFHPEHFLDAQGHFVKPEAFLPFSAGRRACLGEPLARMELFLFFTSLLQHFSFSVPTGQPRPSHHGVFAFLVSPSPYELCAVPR

AUC(0-t) [1]: 111000 ng·h/mL
SMILES: O=C(NNC(=O)c1cc2cc(C(F)(F)F)cc(Cl)c2s1)c1ccc([N+](=O)[O-])o1 [Compound 25]

SMILES: O=C1CN(/N=C/c2ccc([N+](=O)[O-])o2)C(=O)N1 [nitrofurantoin]
in vitro efficacy versus E. faecium (E. faecium): limited in vitro efficacy

MIC [2]: 0.75 µM (≈ 0.248 µg/mL)
SMILES: O=C(NNC(=O)c1cc2ccccc2s1)c1ccc([N+](=O)[O-])o1 [JSF-2827, N'-(benzo[b]thiophene-2-carbonyl)-5-nitrofuran-2-carbohydrazide]

SMILES: O=C(NNC(=O)c1sc2cc(Cl)ccc2c1Cl)c1ccc([N+](=O)[O-])o1 [JSF-3269]
binding to human plasma [3]: 99.3%
intracellular release of NO• (nitrite in supernatant) (E. faecium NCTC 7171 [4]): no evidence was found to support the intracellular release of NO•
inhibition of human cytochrome P450 3A4 (CYP3A4): not a significant inhibitor
inhibition of human cytochrome P450 2D6 (CYP2D6): not a significant inhibitor
inhibition of human cytochrome P450 2C19 (CYP2C19): not a significant inhibitor
MIC [2]: 1.9 to 3.8 µM (≈ 0.76 to 1.52 µg/mL)
MIC (E. faecium EN 2966): the same MIC as versus the NCTC 7171 strain
binding to mouse plasma [5]: 99.99%
MIC (Pseudomonas aeruginosa): > 120 µM
inhibition of human cytochrome P450 2C9 (CYP2C9): not a significant inhibitor
inhibition of human cytochrome P450 1A2 (CYP1A2): not a significant inhibitor
exposure (AUC0-24h) dose proportionality ([6]; mice, 50, 150 and 300 mg/kg po): appeared to plateau between 150 and 300 mg/kg
dose tolerability ([6]; mice, doses up to the highest level tested of 300 mg/kg po): tolerated
MIC (Klebsiella pneumoniae): > 120 µM
MBC (E. faecium NCTC 7171 [7]): 7.7 to 15 µM (≈ 3.08 to 6 µg/mL)
MIC (Acinetobacter baumannii): > 120 µM
MIC (Staphylococcus aureus): 16 µM (≈ 6.4 µg/mL)

AUC(0-t) [1]: 43800 ng·h/mL
SMILES: O=C(NNC(=O)c1cc2cc(Cl)cc(Cl)c2s1)c1ccc([N+](=O)[O-])o1 [Compound 22]
